From PubChem
RAD54 inh: blocks human RAD54 Holliday junction branch migration; Q92698; FAM/BHQ fluorescence; inhibition, % at 10.4 µM; 360,000 tested, 0.14% active; AID 602329;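 active means mean normalized replicate activity at least 40 and at least half of replicates scoring 40 or more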;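 further: 0% = median of neutral control wells and 100% = median of positive control wells; inhibitors cause a drop in the FAM fluorescence signal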
AF4-AF9 inh: blocks AF4 peptide binding to human AF9 | inhibition, % at 10 µM | AlphaScreen, biotin-AF4 peptide binding to FLAG-AF9 | AID 651704 | P42568 | 350,000 tested, 0.47% active;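 active means every replicate reaching a set inhibition limit, whatever the replicate mean, cut at about 25% in these data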;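 further: 0% = plate neutral control median and 100% = total signal loss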
S100A4 inh HTS: S100A4-myosin IIA interaction inhibition | 360,000 tested, 0.14% active | AID 652163 | inhibition, % at 10.7 µM | P26447 | S100A4/TAMRA-MyoIIA peptide fluorescence polarization;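 active means mean inhibition of at least 70% across replicates, with every replicate also reaching that level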
Target sequence (P26447 whole entry, looked up): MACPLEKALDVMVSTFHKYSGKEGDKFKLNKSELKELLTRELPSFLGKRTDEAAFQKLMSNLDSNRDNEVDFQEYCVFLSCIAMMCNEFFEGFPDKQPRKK
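Test system: S100A4 monomer protein; Medium: HEPES pH 7.2 with CaCl2, KCl, NaCl, DTT, Triton; Probe or stimulus: TAMRA-labelled myosin IIA heavy-chain peptide probe, 5 nM; Doses: one dose per compound; Times: polarization read 5 min after assay mix addition, stable 5–60 min; Benchmarks: neutral control DMSO, positive control TFP.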
RAD52 anneal inh: blocks human RAD52 DNA annealing; 360,000 tested, 0.46% active; inhibition, % at 18.7 µM; recombinant RAD52 DNA annealing, FRET fluorescence; P43351;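 active means every replicate showing at least 50% inhibition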
dFosB act-1: enhances mouse delta FosB homodimer DNA binding; P13346; 340,000 tested, 0.99% active; AID 493131; purified delta FosB, TAMRA-CDK5 oligo fluorescence polarization; percent of positive-control signal above neutral wells; activation, % at 25 µM;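 active means mean activation above about 17%, with every replicate also reaching it, limit read from the data, passing the limit was not always enough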
Target sequence (P13346 whole entry, looked up): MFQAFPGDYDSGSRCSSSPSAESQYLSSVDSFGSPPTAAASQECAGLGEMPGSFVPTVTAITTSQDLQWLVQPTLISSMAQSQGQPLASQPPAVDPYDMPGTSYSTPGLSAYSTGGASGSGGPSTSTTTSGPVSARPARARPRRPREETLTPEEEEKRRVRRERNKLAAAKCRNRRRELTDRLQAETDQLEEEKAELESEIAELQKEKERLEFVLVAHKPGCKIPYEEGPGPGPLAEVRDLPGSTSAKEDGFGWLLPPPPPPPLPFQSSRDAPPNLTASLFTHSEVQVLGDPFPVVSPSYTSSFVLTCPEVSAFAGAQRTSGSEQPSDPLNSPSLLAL
dFosB act-2: activators of mouse delta FosB homodimer DNA binding; shares compounds with dFosB act-1; purified delta FosB, TAMRA-CDK5 oligo fluorescence polarization; normalised: neutral wells 0, positive control 100; activation, % at 24.9 µM; 2,400 tested, under 10 active;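 active means highest replicate activation at or above 34% and every replicate reaching that threshold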;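 further: higher polarization means more probe DNA bound by delta FosB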
* hit, by the source's call; ? = inconclusive; / = no result shown. Sampled rows, rich in hits. Any-hit rate of the full collection: about 1.5%.

SMILES	RAD54 inh	AF4-AF9 inh	S100A4 inh HTS	RAD52 anneal inh	dFosB act-1	dFosB act-2
COc1ccc(-c2sc(Nc3ccccc3)n[n+]2-c2ccccc2)cc1Br	-8	-6	4	-34	-2	/
O=C(C[C@H]1C=C[C@H](NC(=O)C2CCOCC2)[C@@H](CO)O1)Nc1nccs1	/	-4	22	-13	/	/
CNC[C@H]1OCCCC[C@H](C)Oc2ccc(NC(=O)c3ccccc3)cc2C(=O)N([C@@H](C)CO)C[C@@H]1C	-18	-8	-6	-210	/	/
CO[C@H]1CN(C)C(=O)c2cc(NS(C)(=O)=O)ccc2OC[C@H](C)N(C(=O)C2CCOCC2)C[C@H]1C	-8	2	0	-8	/	/
C[C@H]1CN([C@@H](C)CO)C(=O)c2cccc(NC(=O)C3CC3)c2O[C@H]1CN(C)S(=O)(=O)c1cn(C)cn1	9	-1	9	1	/	/
Cc1noc(C)c1S(=O)(=O)Nc1ccc2c(c1)C(=O)N([C@@H](C)CO)C[C@H](C)[C@H](CN(C)C(=O)c1ccccc1)OCCCC[C@@H](C)O2	-8	-8	-7	-6	/	/
CCOC(=O)c1c(C)[nH]c(C(=O)OCC(=O)Nc2cc(C)c(Cl)cc2OC)c1C	-19	/	/	/	45*	1
O=C(Oc1ccc(/C=N/NC(=O)c2ccccn2)cc1)c1cccc(Br)c1	0	-6	-1	-9	19*	4
O=C(/C=C/c1ccc2c(c1)OCO2)Nc1nc2ccc(F)cc2s1	/	5	2	2	30*	3
CC(=O)Nc1ccc2ccccc2c1	-3	/	/	/	2	/
Cc1ccc(-c2c(C(=O)N/N=C/c3ccncc3)nnn2-c2nonc2N)cc1	-1	1	3	-15	-18	/
Cc1ccc2[nH]c(=O)c(-c3nc4cc(C)ccn4c3NCc3ccco3)cc2c1	-8	/	/	/	32*	-5
COC(=O)C1CSC(C)(C)C(=O)N1 (stereo unspecified)	4	-3	-9	-18	1	/
CN1CCCC1CCNc1ccc2oc3ccccc3c(=O)c2c1 (stereo unspecified)	/	9	0	28	/	/
COc1ccc(Cl)cc1C(=O)NNC(=O)c1cc2ccccc2o1	-9	0	-6	0	35*	1
COc1ccccc1C=NN=C(N)C(N)=NN=Cc1ccccc1OC	0	-6	0	-16	70*	?
COc1ccc2c3c(n(C)c2c1)[C@H](CO)N(C(=O)Nc1ccccc1F)CC31CN(C)C1	/	15	/	/	/	/
Cc1cc([N+](=O)[O-])c(C)cc1-c1ccc(/C=N/NC(=O)Cn2nnnc2N)o1	/	-1	-5	-126	33*	6
CC(C)N1CCc2c(sc(NC(=O)c3ccc([N+](=O)[O-])o3)c2C(N)=O)C1	19	6	8	32	5	/
COc1ccc(/C=C/C(=O)NC(=S)NNC(=O)[C@H]2C[C@@H]2c2ccccc2)cc1OC	9	-1	3	-9	71*	4
Cc1ccc(-c2cc(C(=O)NCc3ccc4c(c3)OCO4)[nH]n2)c(O)c1C	-16	/	/	/	21*	-2
Cc1ccc(NC(=O)CSc2nncn2-c2ccccn2)cc1Cl	12	3	0	-2	26*	-4
CO[C@H]1CN(C)C(=O)c2ccc(NS(=O)(=O)CC(F)(F)F)cc2OC[C@H](C)N(C(=O)c2ccc3c(c2)OCO3)C[C@H]1C	-3	-1	5	-23	/	/
COc1ccc(NC(=O)Cn2nc(C(=O)O)c3ccccc3c2=O)cc1Cl	7	-3	-1	10	93*	4
Cc1cc(NC(=S)N(CCN2CCCCC2)Cc2ccco2)ccc1Cl	-4	9	-3	-18	-9	/
CCCNC(=O)C[C@@H]1CC[C@H]2[C@H](COc3ccc(NC(=O)c4cscn4)cc3C(=O)N2C)O1	/	-3	/	/	/	/
Cc1noc(C)c1NC(=O)N(C)C[C@@H]1OCCCC[C@@H](C)Oc2ccc(NS(=O)(=O)c3c(C)noc3C)cc2C(=O)N([C@@H](C)CO)C[C@H]1C	3	0	0	-4	/	/
O=C(NC(c1ccc(F)cc1)c1ccc2ccccc2n1)C1CCN(Cc2ccc3ccccc3n2)CC1 (stereo unspecified)	-5	1	-2	4	/	/
